System: U2OS
Assay: Multiplex assay against U2OS
Assay type: toxicity, cell-based
Conditions: human
Summary of the method: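 Live cells were stained at seeding with Hoechst33342, BioTracker Green Microtubule Cytoskeleton Dye, MitoTracker Red and Annexin V Alexa Fluor 680, then imaged on a CQ1 microscope at 37°C and 5% CO2 after compound addition. CellPathfinder machine-learning gating split cells into Hoechst high-intensity objects or normal cells. Normal cells were split into healthy, pyknosed or fragmented nuclei, and pyknosed cells into mitotic or apoptotic. Tubulin, mitochondrial-mass and membrane-permeability phenotypes are per cents of healthy-nucleus cells.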

[1] = 12 h, 1 µM, compound concentration 1 uM, replicate 1
[2] = 12 h, 1 µM, compound concentration 1 uM, replicate 2
[3] = 12 h, 10 µM, compound concentration 10 uM, replicate 1
[4] = 12 h, 10 µM, compound concentration 10 uM, replicate 2
[5] = 24 h, 1 µM, compound concentration 1 uM, replicate 1
[6] = 24 h, 1 µM, compound concentration 1 uM, replicate 2
[7] = 24 h, 10 µM, compound concentration 10 uM, replicate 1
[8] = 24 h, 10 µM, compound concentration 10 uM, replicate 2
[9] = 48 h, 1 µM, compound concentration 1 uM, replicate 1
[10] = 48 h, 1 µM, compound concentration 1 uM, replicate 2
[11] = 48 h, 10 µM, compound concentration 10 uM, replicate 1
[12] = 48 h, 10 µM, compound concentration 10 uM, replicate 2

CC[C@@H](C)Nc1nc(C)nc2c(-c3ccc(OC)nc3C)c(C)nn12 [PEXACERFONT]
Population Apoptotic (%) [1]: 73% | Population Fragmented Nuclei (%) [1]: 24% | Population Healthy Nuclei (%) [1]: 66% | Population Hoechst High Intensity Objects (%) [1]: 3% | Population Membrane Permeable-Phenotype (%) [1]: 2% | Population Mitochondria Different-Phenotype (%) [1]: 3% | Population Mitotic Cells (%) [1]: 26% | Population Normal (%) [1]: 96% | Population Pyknosed Nuclei (%) [1]: 9% | Population Tubulin-Different-Phenotype (%) [1]: 2% | Total Cell Count [1]: 258 | Population Apoptotic (%) [2]: 87% | Population Fragmented Nuclei (%) [2]: 17% | Population Healthy Nuclei (%) [2]: 76% | Population Hoechst High Intensity Objects (%) [2]: 0% | Population Membrane Permeable-Phenotype (%) [2]: 1% | Population Mitochondria Different-Phenotype (%) [2]: 0% | Population Mitotic Cells (%) [2]: 12% | Population Normal (%) [2]: 99% | Population Pyknosed Nuclei (%) [2]: 5% | Population Tubulin-Different-Phenotype (%) [2]: 0% | Total Cell Count [2]: 136 | Population Apoptotic (%) [3]: 90% | Population Fragmented Nuclei (%) [3]: 26% | Population Healthy Nuclei (%) [3]: 64% | Population Hoechst High Intensity Objects (%) [3]: 1% | Population Membrane Permeable-Phenotype (%) [3]: 2% | Population Mitochondria Different-Phenotype (%) [3]: 1% | Population Mitotic Cells (%) [3]: 9% | Population Normal (%) [3]: 98% | Population Pyknosed Nuclei (%) [3]: 8% | Population Tubulin-Different-Phenotype (%) [3]: 1% | Total Cell Count [3]: 265 | Population Fragmented Nuclei (%) [4]: 21% | Population Healthy Nuclei (%) [4]: 70% | Population Membrane Permeable-Phenotype (%) [4]: 12% | Population Mitochondria Different-Phenotype (%) [4]: 7% | Population Mitotic Cells (%) [4]: 10% | Population Pyknosed Nuclei (%) [4]: 7% | Population Tubulin-Different-Phenotype (%) [4]: 4% | Total Cell Count [4]: 128 | Population Apoptotic (%) [5]: 80% | Population Fragmented Nuclei (%) [5]: 21% | Population Healthy Nuclei (%) [5]: 69% | Population Hoechst High Intensity Objects (%) [5]: 2% | Population Membrane Permeable-Phenotype (%) [5]: 5% | Population Mitochondria Different-Phenotype (%) [5]: 2% | Population Mitotic Cells (%) [5]: 20% | Population Normal (%) [5]: 97% | Population Pyknosed Nuclei (%) [5]: 8% | Population Tubulin-Different-Phenotype (%) [5]: 2% | Total Cell Count [5]: 346 | Population Apoptotic (%) [6]: 85% | Population Fragmented Nuclei (%) [6]: 16% | Population Healthy Nuclei (%) [6]: 75% | Population Membrane Permeable-Phenotype (%) [6]: 3% | Population Mitochondria Different-Phenotype (%) [6]: 6% | Population Mitotic Cells (%) [6]: 14% | Total Cell Count [6]: 172 | Population Apoptotic (%) [7]: 80% | Population Fragmented Nuclei (%) [7]: 21% | Population Healthy Nuclei (%) [7]: 71% | Population Hoechst High Intensity Objects (%) [7]: 2% | Population Membrane Permeable-Phenotype (%) [7]: 5% | Population Mitochondria Different-Phenotype (%) [7]: 3% | Population Mitotic Cells (%) [7]: 19% | Population Normal (%) [7]: 97% | Population Pyknosed Nuclei (%) [7]: 7% | Population Tubulin-Different-Phenotype (%) [7]: 4% | Total Cell Count [7]: 307 | Population Apoptotic (%) [8]: 92% | Population Fragmented Nuclei (%) [8]: 14% | Population Healthy Nuclei (%) [8]: 77% | Population Hoechst High Intensity Objects (%) [8]: 0% | Population Membrane Permeable-Phenotype (%) [8]: 7% | Population Mitotic Cells (%) [8]: 7% | Population Normal (%) [8]: 99% | Population Pyknosed Nuclei (%) [8]: 8% | Population Tubulin-Different-Phenotype (%) [8]: 3% | Total Cell Count [8]: 159 | Population Apoptotic (%) [9]: 88% | Population Fragmented Nuclei (%) [9]: 16% | Population Healthy Nuclei (%) [9]: 75% | Population Hoechst High Intensity Objects (%) [9]: 1% | Population Membrane Permeable-Phenotype (%) [9]: 3% | Population Mitochondria Different-Phenotype (%) [9]: 1% | Population Mitotic Cells (%) [9]: 11% | Population Normal (%) [9]: 98% | Population Pyknosed Nuclei (%) [9]: 7% | Population Tubulin-Different-Phenotype (%) [9]: 1% | Total Cell Count [9]: 476 | Population Apoptotic (%) [10]: 91% | Population Healthy Nuclei (%) [10]: 73% | Population Hoechst High Intensity Objects (%) [10]: 2% | Population Membrane Permeable-Phenotype (%) [10]: 5% | Population Mitochondria Different-Phenotype (%) [10]: 4% | Population Mitotic Cells (%) [10]: 8% | Population Normal (%) [10]: 97% | Population Pyknosed Nuclei (%) [10]: 9% | Population Tubulin-Different-Phenotype (%) [10]: 4% | Total Cell Count [10]: 261 | Population Apoptotic (%) [11]: 94% | Population Fragmented Nuclei (%) [11]: 17% | Population Healthy Nuclei (%) [11]: 74% | Population Hoechst High Intensity Objects (%) [11]: 1% | Population Membrane Permeable-Phenotype (%) [11]: 4% | Population Mitochondria Different-Phenotype (%) [11]: 1% | Population Mitotic Cells (%) [11]: 5% | Population Normal (%) [11]: 98% | Population Pyknosed Nuclei (%) [11]: 8% | Population Tubulin-Different-Phenotype (%) [11]: 1% | Total Cell Count [11]: 478 | Population Apoptotic (%) [12]: 100% | Population Fragmented Nuclei (%) [12]: 13% | Population Healthy Nuclei (%) [12]: 77% | Population Membrane Permeable-Phenotype (%) [12]: 6% | Population Mitochondria Different-Phenotype (%) [12]: 3% | Population Mitotic Cells (%) [12]: 0% | Population Tubulin-Different-Phenotype (%) [12]: 2% | Total Cell Count [12]: 242
